pIC50: −log10 of the molar value. In brackets after ≈: the same amount, converted by molar mass. Activity calls are given as the source filed them. No cut-off for these calls is given here.
Key:
Staphylococcus aureus [1] = test: Antibacterial activity against Staphylococcus aureus incubated for 24 hrs under aerobic condition by MABA; assay type: functional; conditions: read-out: MIC100
How it was run: (§1)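 Resazurin was then added from a 0.08% stock for 1 h. MIC100 was the lowest concentration where the dye stayed blue (pink means growth). Absorbance was also read at 570 and 600 nm.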

[2] = tested on: Mycobacterium tuberculosis; test: Antibacterial activity against Mycobacterium tuberculosis; assay type: functional; conditions: read-out: MIC100
How it was run: (§2)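 Mtb H37Rv grown in 7H9/OADC at 37 °C with shaking to OD600 0.5. The 0.5-OD culture is exposed aerobically to serial dilutions for 15 days at 37 °C. Resazurin (0.02% stock) is then added for 4 h at 37 °C with shaking.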

Vero = test: Cytotoxicity against African green monkey Vero cells assessed as reduction in cell viability after 72 hrs by MTT assay; assay type: cell-based; conditions: Chlorocebus sabaeus
How it was run: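 Vero cells were grown in complete EMEM with 10% FBS and exposed for 72 h to 0.78–200 µg/mL. The medium was then swapped for phenol-red-free EMEM and MTT was added. Formazan absorbance was read at 570 nm to give IC50.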

[3] = Selectivity index, ratio of IC50 for African green monkey Vero cells to MIC100 for replicating Mycobacterium tuberculosis H37Rv by MABA; assay type: toxicity; conditions: read-out: Selectivity Index
How it was run: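 Vero cells are cultured in EMEM with 10% FBS and exposed for 72 h to 0.78–200 µg/mL. Medium is switched to phenol-red-free EMEM, MTT is added, and formazan is read at 570 nm to give IC50. The selectivity index is Vero IC50 divided by the MABA MIC.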

Escherichia coli [4] = test: Inhibition of protein translation/transcription in Escherichia coli S30 cell extract at 0.1 ug/ml using circular DNA with pBESTluc after 60 mins by luciferase reporter gene assay; assay type: functional
How it was run: (§3)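 Coupled transcription/translation used E. coli S30 extract, amino acid mix and premix, with the pBESTluc template carrying firefly luciferase under the tac promoter. Compounds were added in DMSO and reactions were started with DNA. Incubation was 60 min at 37 °C, stopped on ice, and luciferase was read after adding assay substrate.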

Escherichia coli [5] = test: Inhibition of protein translation/transcription in Escherichia coli S30 cell extract at 0.5 ug/ml using circular DNA with pBESTluc after 60 mins by luciferase reporter gene assay; assay type: functional; how it was run: as §3
Erythrocyte = test: Hemolytic activity in sheep erythrocytes after 2 hrs; assay type: ADME, cell-based; conditions: Ovis aries
How it was run: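 Washed heparinized sheep erythrocytes at 3% in buffer pH 7.4 were treated with 2–200 µg/mL for 2 h at 37 °C with gentle shaking. Triton X-100 (0.01–1%) was the positive control and PEG:H2O diluent the negative control. Released hemoglobin was read at OD540 and % hemolysis calculated against both controls.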

[6] = Metabolic stability in Sprague-Dawley rat liver microsomes at 500 ng/ml preincubated for 5 mins followed by NADPH addition […] by C-MS/MS analysis; assay type: ADME, microsome; conditions: 10 min
[7] = tested on: Mycobacterium tuberculosis; test: Bactericidal activity against replicating Mycobacterium tuberculosis H37Rv incubated for 15 days under aerobic condition by MABA; assay type: functional; conditions: 360 h; how it was run: as §2
[8] = tested on: Mycolicibacterium smegmatis; test: Antibacterial activity against Mycobacterium smegmatis ATCC 607 incubated for 48 hrs under aerobic condition by MABA; assay type: functional; conditions: ATCC 607, 48 h, read-out: MIC100
How it was run: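 Mid-log culture at OD 0.5 was incubated with serial dilutions aerobically at 37 °C for 48 h. Resazurin was then added from a 0.08% stock for 1 h. MIC100 was the lowest concentration that stayed blue; absorbance was also read at 570/600 nm.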

[9] = tested on: Mycolicibacterium smegmatis; test: Bactericidal activity against Mycobacterium smegmatis ATCC 607 incubated for 48 hrs under aerobic condition by MABA; assay type: functional; conditions: ATCC 607, 48 h
Staphylococcus aureus [10] = test: Bactericidal activity against Staphylococcus aureus incubated for 24 hrs under aerobic condition by MABA; assay type: functional
Staphylococcus aureus [11] = test: Antibacterial activity against Staphylococcus aureus ATCC 25923 incubated for 24 hrs under aerobic condition by MABA; assay type: functional; conditions: ATCC 25923, 24 h, read-out: MIC100
How it was run: (§4)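 Mid-log cultures at OD 0.5 were exposed to serial dilutions under aerobic conditions at 37 °C for 24 h. Resazurin was then added from a 0.08% stock for 1 h. MIC100 was the lowest concentration where the dye stayed blue (pink means growth). Absorbance was also read at 570 and 600 nm.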

Staphylococcus aureus [12] = test: Bactericidal activity against Staphylococcus aureus ATCC 25923 incubated for 24 hrs under aerobic condition by MABA; assay type: functional; conditions: ATCC 25923, 24 h
Staphylococcus aureus [13] = test: Antibacterial activity against Staphylococcus aureus BAA 2094 incubated for 24 hrs under aerobic condition by MABA; assay type: functional; conditions: BAA 2094, 24 h, read-out: MIC100; how it was run: as §1
Staphylococcus aureus [14] = test: Bactericidal activity against Staphylococcus aureus BAA 2094 incubated for 24 hrs under aerobic condition by MABA; assay type: functional; conditions: BAA 2094, 24 h
Staphylococcus aureus [15] = test: Antibacterial activity against Staphylococcus aureus BAA 1683 incubated for 24 hrs under aerobic condition by MABA; assay type: functional; conditions: BAA 1683, 24 h, read-out: MIC100; how it was run: as §4
Staphylococcus aureus [16] = test: Bactericidal activity against Staphylococcus aureus BAA 1683 incubated for 24 hrs under aerobic condition by MABA; assay type: functional; conditions: BAA 1683, 24 h
Staphylococcus aureus [17] = test: Antibacterial activity against Staphylococcus aureus BAA 44 incubated for 24 hrs under aerobic condition by MABA; assay type: functional; conditions: BAA 44, 24 h, read-out: MIC100; how it was run: as §4
Staphylococcus aureus [18] = test: Bactericidal activity against Staphylococcus aureus BAA 44 incubated for 24 hrs under aerobic condition by MABA; assay type: functional; conditions: BAA 44, 24 h
Enterococcus faecalis [19] = test: Antibacterial activity against Enterococcus faecalis ATCC 349 incubated for 24 hrs under aerobic condition by MABA; assay type: functional; conditions: ATCC 349, 24 h, read-out: MIC100; how it was run: as §4
Enterococcus faecalis [20] = test: Bactericidal activity against Enterococcus faecalis ATCC 349 incubated for 24 hrs under aerobic condition by MABA; assay type: functional; conditions: ATCC 349, 24 h
Enterococcus faecalis [21] = test: Antibacterial activity against Enterococcus faecalis ATCC 19433 incubated for 24 hrs under aerobic condition by MABA; assay type: functional; conditions: ATCC 19433, 24 h, read-out: MIC100; how it was run: as §4
Enterococcus faecalis [22] = test: Bactericidal activity against Enterococcus faecalis ATCC 19433 incubated for 24 hrs under aerobic condition by MABA; assay type: functional; conditions: ATCC 19433, 24 h
Clostridioides difficile = test: Bactericidal activity against Clostridium difficile ATCC 700057 incubated for 24 hrs […] by MABA; assay type: functional; conditions: ATCC 700057, 24 h
Streptococcus pneumoniae [23] = test: Antibacterial activity against Streptococcus pneumoniae ATCC 6301 incubated for 24 hrs under aerobic condition by MABA; assay type: functional; conditions: ATCC 6301, 24 h, read-out: MIC100; how it was run: as §4
Streptococcus pneumoniae [24] = test: Bactericidal activity against Streptococcus pneumoniae ATCC 6301 incubated for 24 hrs under aerobic condition by MABA; assay type: functional; conditions: ATCC 6301, 24 h
Klebsiella pneumoniae [25] = test: Antibacterial activity against Klebsiella pneumoniae ATCC 12019 incubated for 24 hrs under aerobic condition by MABA; assay type: functional; conditions: ATCC 12019, 24 h, read-out: MIC100; how it was run: as §4
Klebsiella pneumoniae [26] = test: Bactericidal activity against Klebsiella pneumoniae ATCC 12019 incubated for 24 hrs under aerobic condition by MABA; assay type: functional; conditions: ATCC 12019, 24 h
Acinetobacter baumannii [27] = test: Antibacterial activity against Acinetobacter baumannii ATCC 19606 incubated for 24 hrs under aerobic condition by MABA; assay type: functional; conditions: ATCC 19606 = CIP 70.34 = JCM 6841, 24 h, read-out: MIC100; how it was run: as §4
Acinetobacter baumannii [28] = test: Bactericidal activity against Acinetobacter baumannii ATCC 19606 incubated for 24 hrs under aerobic condition by MABA; assay type: functional; conditions: ATCC 19606 = CIP 70.34 = JCM 6841, 24 h
Escherichia coli [29] = test: Antibacterial activity against Escherichia coli ATCC 10798 incubated for 24 hrs under aerobic condition by MABA; assay type: functional; conditions: ATCC 10798, 24 h, read-out: MIC100; how it was run: as §4
Escherichia coli [30] = test: Bactericidal activity against Escherichia coli ATCC 10798 incubated for 24 hrs under aerobic condition by MABA; assay type: functional; conditions: ATCC 10798, 24 h
Streptococcus salivarius [31] = test: Antibacterial activity against Streptococcus salivarius […] incubated for 24 hrs under aerobic condition by MABA; assay type: functional; conditions: read-out: MIC100; how it was run: as §1
Streptococcus salivarius [32] = test: Bactericidal activity against Streptococcus salivarius ATCC 6301 incubated for 24 hrs under aerobic condition by MABA; assay type: functional; conditions: ATCC 6301, 24 h
Bacillus subtilis [33] = test: Antibacterial activity against Bacillus subtilis ATCC 6051 incubated for 24 hrs under aerobic condition by MABA; assay type: functional; conditions: ATCC 6051, 24 h, read-out: MIC100; how it was run: as §4
Bacillus subtilis [34] = test: Bactericidal activity against Bacillus subtilis ATCC 6051 incubated for 24 hrs under aerobic condition by MABA; assay type: functional; conditions: ATCC 6051, 24 h
[35] = tested on: Mycobacterium tuberculosis; test: Bactericidal activity against Mycobacterium tuberculosis H37Rv at 2 times MIC measured every 24 hrs up to 12 days by time kill assay relative to control; assay type: functional
How it was run: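 Mid-log H37Rv (OD 0.5) is diluted to OD 0.25 and exposed at MIC, 2×MIC or 4×MIC. Every 24 h cultures are diluted 10- to 10,000-fold and plated on 7H10/OADC agar. Plates are incubated 15 days at 37 °C before colony counts.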

## C=C[C@]1(C)C[C@@H](OC(=O)CSC(C)(C)CNC(=O)[C@H](N)CC(C)C)[C@]2(C)[C@H](C)CC[C@]3(CCC(=O)[C@H]32)[C@@H](C)[C@@H]1O
Staphylococcus aureus [1]
  MIC: 0.4 µg/mL (≈ 0.691 µM)
[2]
  MIC: < 6.25 µg/mL
Vero
  IC50: 25 µg/mL (≈ 43.2 µM)
[3]
  selectivity ratio: 16
Escherichia coli [4]
  inhibition: Active
Escherichia coli [5]
  inhibition: Active
Erythrocyte
  pIC50: < 3.70
[6]
  Stability: Unstable
[7]
  MBC: 1.46 µg/mL (≈ 2.52 µM)
[8]
  MIC: 6.25 µg/mL (≈ 10.8 µM)
[9]
  MBC: > 25 µg/mL
Staphylococcus aureus [10]
  MBC: 0.8 µg/mL (≈ 1.38 µM)
Staphylococcus aureus [11]
  MIC: > 25 µg/mL
Staphylococcus aureus [12]
  MBC: > 25 µg/mL
Staphylococcus aureus [13]
  MIC: > 25 µg/mL
Staphylococcus aureus [14]
  MBC: > 25 µg/mL
Staphylococcus aureus [15]
  MIC: > 25 µg/mL
Staphylococcus aureus [16]
  MBC: > 25 µg/mL
Staphylococcus aureus [17]
  MIC: > 25 µg/mL
Staphylococcus aureus [18]
  MBC: > 25 µg/mL
Enterococcus faecalis [19]
  MIC: > 25 µg/mL
Enterococcus faecalis [20]
  MBC: > 25 µg/mL
Enterococcus faecalis [21]
  MIC: 12.5 µg/mL (≈ 21.6 µM)
Enterococcus faecalis [22]
  MBC: 25 µg/mL (≈ 43.2 µM)
Clostridioides difficile
  MBC: 1.56 µg/mL (≈ 2.69 µM)
Streptococcus pneumoniae [23]
  MIC: 25 µg/mL (≈ 43.2 µM)
Streptococcus pneumoniae [24]
  MBC: > 25 µg/mL
Klebsiella pneumoniae [25]
  MIC: 25 µg/mL (≈ 43.2 µM)
Klebsiella pneumoniae [26]
  MBC: > 25 µg/mL
Acinetobacter baumannii [27]
  MIC: 12.5 µg/mL (≈ 21.6 µM)
Acinetobacter baumannii [28]
  MBC: 25 µg/mL (≈ 43.2 µM)
Escherichia coli [29]
  MIC: 12.5 µg/mL (≈ 21.6 µM)
Escherichia coli [30]
  MBC: > 25 µg/mL
Streptococcus salivarius [31]
  MIC: 6.25 µg/mL (≈ 10.8 µM)
Streptococcus salivarius [32]
  MBC: > 25 µg/mL
Bacillus subtilis [33]
  MIC: 12.5 µg/mL (≈ 21.6 µM)
Bacillus subtilis [34]
  MBC: 25 µg/mL (≈ 43.2 µM)
[35]
  Activity: 100%

Source: ChEMBL document CHEMBL4229550, “An antimycobacterial pleuromutilin analogue effective against dormant bacilli” (Bioorg Med Chem, 2018)
